ChEMBL document CHEMBL4840316, “Structure-based screening for the discovery of 1,2,4-oxadiazoles as promising hits for the development of new anti-inflammatory agents interfering with eicosanoid biosynthesis pathways” (Eur J Med Chem, 2021)
Calls of active or inactive are those of the source. No cut-off for these calls is given here.

Assays:
[1] = test system: Mus musculus; assay: Effect on IL-6 level in zymosan-induced CD-1 mouse peritonitis model in peritoneal exudate at 10 mg/kg, ip treated with compound for 30 mins after 4 to 24 hrs zymosan stimulation by ELISA; format: functional, organism-based
How it was run: (§1)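 Male CD-1 mice (10–14 wk, 25–30 g), n = 6/group. Zymosan A (500 mg/kg in PBS, boiled) given i.p.; test compound (0.1–10 mg/kg in DMSO/saline 1:3) i.p. 30 min later. Exudates collected by 2 mL PBS lavage at 4 or 24 h. Cells spun at 4 °C and cytokines in supernatant measured by sandwich ELISA at 450 nm. Values normalized to exudate levels, mean ± S.D.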

[2] = test system: Mus musculus; assay: Antiinflammatory activity in zymosan-induced CD-1 mouse peritonitis model assessed as reduction in zymosan-induced TNF-alpha level in peritoneal exudate at 10 mg/kg, ip treated with compound for 30 mins after 24 hrs zymosan stimulation by ELISA; format: functional, organism-based; how it was run: as §1
[3] = molecular target: T1, Prostaglandin E synthase (Homo sapiens, UniProt O14684); assay: Inhibition of mPGES-1 obtained from IL-beta stimulated human A549 cells microsomes assessed as residual activity by measuring conversion of PGH2 to PGE2 by cell-free RP-HPLC method; parameters: species or system Microsome
T1 sequence (O14684 whole entry): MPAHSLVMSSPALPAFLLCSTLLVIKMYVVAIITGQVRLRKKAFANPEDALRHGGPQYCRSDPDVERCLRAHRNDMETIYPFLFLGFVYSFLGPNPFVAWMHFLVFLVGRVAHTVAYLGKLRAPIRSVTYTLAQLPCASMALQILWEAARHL
How it was run: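 Microsomes from A549 cells stimulated with IL-1β (1 ng/ml) for 48 h. Diluted in 0.1 M potassium phosphate pH 7.4 with 2.5 mM glutathione. Pre-incubated 15 min on ice with compound (single 10 µM, or 0.03–10 µM for the curve) or 1% DMSO. 20 µM PGH2 added for 1 min; stopped with FeCl3/citric acid containing 11β-PGE2 standard. PGE2 measured by SPE and RP-HPLC. n = 3.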

[4] = test system: Mus musculus; assay: Antiinflammatory activity in zymosan-induced CD-1 mouse peritonitis model assessed as reduction in zymosan-induced IL-1beta level in peritoneal exudate at 10 mg/kg, ip treated with compound for 30 mins after 4 hrs zymosan stimulation by ELISA; format: functional, organism-based; how it was run: as §1
[5] = test system: Mus musculus; assay: Antiinflammatory activity in zymosan-induced CD-1 mouse peritonitis model assessed as reduction in zymosan-induced neutrophil recruitment at 1 mg/kg, ip treated with compound for 30 mins after 4 hrs zymosan stimulation by ELISA; format: functional, organism-based
How it was run: (§2)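 Male CD-1 mice (10–14 wk, 25–30 g), n = 6/group, injected i.p. with boiled zymosan A (500 mg/kg in PBS). Compound (0.1–10 mg/kg, DMSO/saline 1:3) given i.p. 30 min afterwards. Peritoneal lavage with 2 mL PBS at 4 or 24 h. Total leukocytes counted by automated counter with trypan blue, normalized to exudate. Mean ± S.D.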

[6] = test system: Mus musculus; assay: Antiinflammatory activity in zymosan-induced CD-1 mouse peritonitis model assessed as reduction in zymosan-induced TNF-alpha level in peritoneal exudate at 10 mg/kg, ip treated with compound for 30 mins after 4 hrs zymosan stimulation by ELISA; format: functional, organism-based; how it was run: as §1
[7] = test system: Mus musculus; assay: Antiinflammatory activity in zymosan-induced CD-1 mouse peritonitis model assessed as reduction in zymosan-induced IL-1beta level in peritoneal exudate at 10 mg/kg, ip treated with compound for 30 mins after 24 hrs zymosan stimulation by ELISA; format: functional, organism-based; how it was run: as §1
[8] = test system: Mus musculus; assay: Effect on IL-10 level in zymosan-induced CD-1 mouse peritonitis model in peritoneal exudate at 10 mg/kg, ip treated with compound for 30 mins after 4 to 24 hrs zymosan stimulation by ELISA; format: functional, organism-based; how it was run: as §1
[9] = test system: Mus musculus; assay: Antiinflammatory activity in zymosan-induced CD-1 mouse peritonitis model assessed as reduction in zymosan-induced neutrophil recruitment at 10 mg/kg, ip treated with compound for 30 mins after 4 hrs zymosan stimulation by ELISA; format: functional, organism-based; how it was run: as §2
[10] = molecular target: T2, Prostaglandin G/H synthase 1 (Ovis aries) (UniProt P05979); assay: Inhibition of ovine COX-1 assessed as residual activity at 10 uM using arachidonic acid as substrate preincubated for 5 mins followed by substrate addition and measured after 5 mins by RP-HPLC method relative to control
T2 sequence (whole entry): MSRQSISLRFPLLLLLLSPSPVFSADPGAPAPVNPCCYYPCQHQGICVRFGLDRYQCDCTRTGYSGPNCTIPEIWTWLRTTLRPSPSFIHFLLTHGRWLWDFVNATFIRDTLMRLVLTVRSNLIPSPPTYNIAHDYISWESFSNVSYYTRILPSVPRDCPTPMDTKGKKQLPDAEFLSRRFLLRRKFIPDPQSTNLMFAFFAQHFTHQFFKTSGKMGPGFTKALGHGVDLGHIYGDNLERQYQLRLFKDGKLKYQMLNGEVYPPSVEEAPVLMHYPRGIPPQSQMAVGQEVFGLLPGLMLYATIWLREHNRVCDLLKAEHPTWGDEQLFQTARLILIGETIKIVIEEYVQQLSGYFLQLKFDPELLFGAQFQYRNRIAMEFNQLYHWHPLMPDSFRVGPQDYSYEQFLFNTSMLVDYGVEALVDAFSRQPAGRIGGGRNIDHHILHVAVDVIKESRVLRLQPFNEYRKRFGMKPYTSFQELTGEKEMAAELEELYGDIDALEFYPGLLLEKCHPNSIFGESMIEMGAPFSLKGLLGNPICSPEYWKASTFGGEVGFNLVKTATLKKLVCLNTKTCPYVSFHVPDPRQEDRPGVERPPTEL
How it was run: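 Ovine COX-1 (50 U/mL) or human recombinant COX-2 (20 U/mL) in 100 mM Tris pH 8 with 5 mM glutathione, 100 µM EDTA and 5 µM hemoglobin. Pre-incubated with compound or 0.1% DMSO for 5 min at room temperature, then 1 min at 37 °C. Started with AA (5 µM for COX-1, 2 µM for COX-2), run 5 min at 37 °C. 12-HHT measured by RP-HPLC.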

| SMILES | Activity [1] | Activity [2] | IC50 [3] [µM] | Activity [4] | Activity [5] | Activity [6] | Activity [7] | Activity [8] | Activity [9] | Activity [10] [%] |
| --- | --- | --- | --- | --- | --- | --- | --- | --- | --- | --- |
| Oc1c(F)c(F)cc(-c2nc(-c3ccc(-c4ccsc4)cc3)no2)c1F | inactive | Active | 3.6 | Active | Active | Active | Active | inactive | Active | – |
| Oc1cccc(CCc2nc(-c3ccc(-c4ccsc4)cc3)no2)c1 | – | – | – | – | – | – | – | – | – | 47.7 |
